We go through 5 compounds from ChEMBL document CHEMBL1121831 (1981).

Assay [1] has as its system CCRF-CEM. The assay can be described thus: Compound is tested for the inhibition of growth of human lymphoblastic leukemia cells (CEM). The conditions noted are these: read-out: ID50 (the source's name). It is filed as functional. The method in brief:
(§1)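 CEM human lymphoblastic and L1210 murine leukemia cells were grown in culture with drug for 48 h, at concentrations up to 10 μM. The read-out was growth inhibition, given as ID50 or, where ID50 was not reached, as percent inhibition at 10 μM. Values are averages of triplicate experiments.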

For assay [2], the target named is Dihydrofolate reductase (Lactobacillus casei) (UniProt P00381). The assay can be described thus: Compound is evaluated for binding to Lactobacillus casei dihydrofolate reductase using kinetic assay. The conditions noted are these: Lacticaseibacillus casei.
For assay [3], the system named is L1210. Kind of assay: Compound is evaluated for activity against L1210 leukemia in mice, at dose 15 mg/kg in experiment 1. The format is functional, Mus musculus. The method in brief: (§2)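 B6D2F1 mice were inoculated ip with 10^5 L1210 cells on day 0. Test agents were given ip on days 1, 4 and 7 in 10% Tween 80 or a 1:1:8 emulphor-ethanol-water suspension; MTX was given ip as the disodium salt in water. Groups were mostly five mice. Read-out was median survival of treated vs control mice (days) and % increase in life span.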

Assay [4] deals with L1210. Kind of assay: Compound is evaluated for activity against L1210 leukemia in mice, at dose 20 mg/kg in experiment 2. It is filed as functional, Mus musculus. The method in brief:
as §2

Assay [5] relates to L1210. Kind of assay: Compound is evaluated for activity against L1210 leukemia in mice, at dose 40 mg/kg in experiment 2. It is filed as functional, Mus musculus. The method, boiled down: as §2
In assay [6] the test system is L1210. Kind of assay: Compound is evaluated for activity against L1210 leukemia in mice, at dose 7.5 mg/kg in experiment 1. It is filed as functional, Mus musculus. The method in brief: as §2
The test system of assay [7] is L1210. Kind of assay: Compound is tested for the inhibition of growth of murine leukemia cells (L1210). It is filed as functional. To be noted: Mus musculus, read-out: ID50 (the source's name). The method in brief:
as §1

For assay [8], the system named is L1210. The assay can be described thus: Compound is evaluated for percent increase in life span against L1210 leukemia in mice, at dose 20 mg/kg in experiment 2. The format is functional. To be noted: Mus musculus. The method, boiled down: (§3)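 B6D2F1 mice were inoculated ip with 10⁵ L1210 cells on day 0. Drug was given ip on days 1, 4 and 7 (q3d) as a suspension in 10% Tween 80 or 1:1:8 emulphor–ethanol–water, or as the disodium salt in water. The read-out was median survival of treated versus control mice (T/C, days), expressed as % increase in life span.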

In assay [9] the test system is L1210. Kind of assay: Compound is evaluated for percent increase in life span against L1210 leukemia in mice, at dose 40 mg/kg in experiment 2. It is filed as functional. The conditions noted are these: Mus musculus. The method, boiled down: as §3
Assay [10] deals with L1210. The assay can be described thus: Compound is evaluated for percent increase in life span against L1210 leukemia in mice, at dose 7.5 mg/kg in experiment 1. To be noted: Mus musculus. It is filed as functional. The method in brief:
as §3

Assay [11] relates to L1210. Kind of assay: Compound is evaluated for percent increase in life span against L1210 leukemia in mice, at dose 15 mg/kg in experiment 1. The format is functional. To be noted: Mus musculus. The method in brief: as §3
Assay [12] relates to Mus musculus. Kind of assay: Compound is evaluated for activity against L1210 leukemia in mice, at dose 7.5 mg/kg expressed as T/C in experiment 1. The format is functional. The method, boiled down:
as §2

The subject of assay [13] is Mus musculus. The assay can be described thus: Compound is evaluated for activity against L1210 leukemia in mice, at dose 15 mg/kg expressed as T/C in experiment 1. The format is functional. The method in brief: as §2
Assay [14] concerns Mus musculus. The assay can be described thus: Compound is evaluated for activity against L1210 leukemia in mice, at dose 20 mg/kg expressed as T/C in experiment 2. The format is functional. The method, boiled down:
as §2

For assay [15], the system named is Mus musculus. The assay can be described thus: Compound is evaluated for activity against L1210 leukemia in mice, at dose 40 mg/kg expressed as T/C in experiment 2. It is filed as functional. The method, boiled down:
as §2

Assay [16] addresses T1, Dihydrofolate reductase (Mus musculus) (UniProt P00375).
T1 sequence (whole entry): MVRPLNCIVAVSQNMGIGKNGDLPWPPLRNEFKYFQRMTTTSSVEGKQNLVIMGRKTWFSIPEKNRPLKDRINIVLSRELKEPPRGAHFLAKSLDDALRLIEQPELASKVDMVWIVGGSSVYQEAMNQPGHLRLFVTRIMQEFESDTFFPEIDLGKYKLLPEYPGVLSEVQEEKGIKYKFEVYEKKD
Kind of assay: Compound is evaluated for binding to L1210 mouse leukemia cells dihydrofolate reductase using ligand-binding assay.

In assay [17] the test system is L1210. Kind of assay: Compound is evaluated for percent increase in against L1210 leukemia in mice, at dose 15 mg/kg. The format is functional. The conditions noted are these: Mus musculus. The method in brief: as §3
The subject of assay [18] is L1210. Kind of assay: Compound is evaluated for percent increase in against L1210 leukemia in mice, at dose 30 mg/kg. It is filed as functional. The conditions noted are these: Mus musculus, L1210, dose 30 mg/kg. The method, boiled down: as §3
Assay [19] relates to Mus musculus. Kind of assay: Compound is evaluated for activity against L1210 leukemia in mice, at dose 60 mg/kg expressed as T/C=18/9. It is filed as functional. The method, boiled down:
as §2

Assay [20] deals with Mus musculus. The assay can be described thus: Compound is evaluated for activity against L1210 leukemia in mice, at dose 15 mg/kg expressed as T/C=15.5/9. The format is functional. The method, boiled down: as §2
Assay [21] concerns Mus musculus. Kind of assay: Compound is evaluated for activity against L1210 leukemia in mice, at dose 30 mg/kg expressed as T/C=16.5/9. The format is functional. The method in brief:
as §2

Assay [22] has as its system RBL-1. Kind of assay: Compound is tested for the inhibition of growth of rat basophilic leukemia (RBL)cells. It is filed as functional. The conditions noted are these: read-out: ID50 (the source's name).
Assay [23] concerns CCRF-CEM. Kind of assay: Compound was tested for the inhibition of growth of human lymphoblastic leukemia cells (CEM). It is filed as functional. To be noted: read-out: ID50 (the source's name). The method, boiled down: as §1
Assay [24] concerns L1210. Kind of assay: Compound was tested for the inhibition of growth of murine leukemia cells (L1210). The format is functional. The conditions noted are these: Mus musculus, read-out: ID50 (the source's name). The method, boiled down: as §1
The subject of assay [25] is RBL-1. Kind of assay: Compound was tested for the inhibition of growth of rat basophilic leukemia (RBL) cells. The format is functional. The conditions noted are these: read-out: ID50 (the source's name).
Assay [26] relates to CCRF-CEM (Homo sapiens). The assay can be described thus: Percent inhibition of human lymphoblastic leukemia cell growth (48h) at 10 uM.
The target in assay [27] is Dihydrofolate reductase (Lactobacillus casei) (UniProt P00381). Kind of assay: Compound is evaluated for binding to dihydrofolate reductase of Lactobacillus casei using kinetic assay. The conditions noted are these: Lacticaseibacillus casei.
Assay [28] relates to L1210. Kind of assay: Compound is evaluated for activity against L1210 leukemia in mice, at dose 120 mg/kg. The format is functional, Mus musculus. The method, boiled down:
as §2

The subject of assay [29] is L1210. Kind of assay: Compound is evaluated for activity against L1210 leukemia in mice, at dose 40 mg/kg. It is filed as functional, Mus musculus. The method in brief: as §2
In assay [30] the test system is L1210. Kind of assay: Compound is evaluated for activity against L1210 leukemia in mice, at dose 80 mg/kg. It is filed as functional, Mus musculus. The method in brief:
as §2

For assay [31], the system named is L1210. Kind of assay: Compound is evaluated for percent increase in life span against L1210 leukemia in mice, at dose 80 mg/kg. The format is functional. The conditions noted are these: Mus musculus. The method in brief:
as §3

Assay [32] has as its system L1210. Kind of assay: Compound is evaluated for percent increase in life span against L1210 leukemia in mice, at dose 40 mg/kg. To be noted: Mus musculus. The format is functional. The method in brief: as §3
Assay [33] relates to L1210. Kind of assay: Compound is evaluated for percent increase in life span against L1210 leukemia in mice, at dose 120 mg/kg. The format is functional. The conditions noted are these: Mus musculus. The method in brief:
as §3

Assay [34] has as its system Mus musculus. The assay can be described thus: Compound is evaluated for activity against L1210 leukemia in mice, at dose 40 mg/kg expressed as T/C= 13/9. It is filed as functional. The method, boiled down: as §2
The test system of assay [35] is Mus musculus. The assay can be described thus: Compound is evaluated for activity against L1210 leukemia in mice, at dose 80 mg/kg expressed as T/C=19/9. It is filed as functional. The method, boiled down: as §2
For assay [36], the system named is Mus musculus. The assay can be described thus: Compound is evaluated for activity against L1210 leukemia in mice, at dose 120 mg/kg expressed as T/C=23/9. It is filed as functional. The method, boiled down:
as §2

Assay [37] concerns the target Dihydrofolate reductase (Lactobacillus casei) (UniProt P00381). The assay can be described thus: Affinity for partially purified bacterial (Lactobacillus casei) dihydrofolate reductase. To be noted: Lacticaseibacillus casei.
Assay [38] concerns the target T1, Dihydrofolate reductase (Mus musculus). Kind of assay: Affinity for mammalian (L1210 mouse leukemia) dihydrofolate reductase. The method in brief:
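Partially purified DHFR from L1210 cells, diluted 8-fold in 0.1 M KH2PO4 (pH 6.2) with 0.1% BSA and 1 mM NADPH, then held on ice 5 min. Competition with [3H]MTX over serial 5-fold dilutions starting from a 6 μM solution, 5 min at 0 °C. Unbound ligand removed with Norite charcoal and the supernatant counted; ID50 (50% drop in bound label) read from a logit-log plot.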

Structures are written as SMILES.

Sequence of Dihydrofolate reductase (Lactobacillus casei) (P00381 whole entry): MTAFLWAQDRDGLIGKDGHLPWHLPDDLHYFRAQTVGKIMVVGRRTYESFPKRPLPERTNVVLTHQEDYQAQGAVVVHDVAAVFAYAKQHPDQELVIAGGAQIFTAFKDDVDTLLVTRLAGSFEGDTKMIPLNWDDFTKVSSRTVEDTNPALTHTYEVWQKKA

The ILS is how much longer treated animals lived than controls. A higher ILS goes with a large benefit in survival. As for `CN(Cc1cnc2nc(N)nc(N)c2n1)c1ccc(C(=O)NC(CCC(=O)NO)C(=O)O)cc1` (configuration not stated), the IC50 in [1] came out at 250 nM; in assay [7], 62 nM. The values for the ID50 in assay [2] and in assay [16] were 30 nM and 4.8 nM, respectively. Moreover, the MTX equivalent worked out at 14.6 mg/kg in [3], 19.4 mg/kg in [4], 38.8 mg/kg in assay [5] and 7.3 mg/kg in assay [6]. Also, the ILS at 20 mg/kg in assay [8] worked out at 89%. Besides, the ILS at 40 mg/kg in [9] turned out to be 111%. Also, the ILS at 7.5 mg/kg in assay [10] came to 50%. In [11], this compound returned an ILS at 15 mg/kg of 60%. Also, the “Median T/C” value in [12] came to 15 days; in assay [13], 16 days; in [14], 17 days; in assay [15], 19 days.

For the compound `CN(Cc1cnc2nc(N)nc(N)c2n1)c1ccc(C(=O)N[C@@H](CCC(=O)O)C(=O)O)cc1` [METHOTREXATE], the figures for the IC50 in assay [1], in assay [7] and in [22] were 3 nM, 10 nM and 3 nM, respectively. For the same compound, the ILS at 15 mg/kg in assay [17] was determined as 72%. This compound had an ILS at 30 mg/kg in assay [18] of 83%. The “Median T/C” value in [19] stood at 18 days; in assay [20] it was 15.5 days; in [21] it was 16.5 days.

By inhibition is commonly meant the drop in the measured response relative to a control, in per cent. A lower inhibition goes with a weak effect. For `CN(Cc1cnc2nc(N)nc(N)c2n1)c1ccc(C(=O)NC(CCC(=O)NC23CC4CC(CC(C4)C2)C3)C(=O)NC23CC4CC(CC(C4)C2)C3)cc1` (configuration not stated), the IC50 is more than 10000 nM in assay [23], 3400 nM in assay [24] and 1600 nM in [25]. Besides, the ID50 worked out at 6300 nM in [2] and 3100 nM in assay [16]. In addition, the inhibition at 10 µM in assay [26] came out at 38%.

Turning to `CN(Cc1cnc2nc(N)nc(N)c2n1)c1ccc(C(=O)NC(CCC(=O)Nc2ccccc2)C(=O)Nc2ccccc2)cc1` (configuration not stated), the values for the IC50 in assay [1] and in [7] were 3300 nM and 410 nM, respectively. Also, the ID50 in assay [27] came to 1100 nM; in [16] it was 74 nM. Also, the MTX equivalent in [28] came out at 90 mg/kg; in [29], 30 mg/kg; in assay [30], 60 mg/kg. Moreover, the ILS at 80 mg/kg in assay [31] turned out to be 111%. The compound also displayed an ILS at 40 mg/kg in assay [32] of 44%. In assay [33], this compound displayed an ILS at 120 mg/kg of 155%. Also, the “Median T/C” value in assay [34] was found to be 13 days; in assay [35], 19 days; in assay [36], 23 days.

In the case of `CN(Cc1ccccc1)C(=O)CCC(NC(=O)c1ccc(N(C)Cc2cnc3nc(N)nc(N)c3n2)cc1)C(=O)N(C)Cc1ccccc1` (configuration not stated), the IC50 is 6400 nM in assay [23] and 9400 nM in assay [24]. Besides, the ID50 was determined as 440 nM in assay [37] and 26 nM in [38].
